# What was measured:
# [1] = test system: Human immunodeficiency virus 1; test: Antiviral activity against R5 tropic Human immunodeficiency virus 1 subtype B-ADA5 infected in human TZM-bl cells assessed as inhibition of virus-induced cytopathic effect after 2 days by luciferase assay; type: functional, organism-based; conditions: Human immunodeficiency virus 1, subtype B-ADA5, TZM-bl, 48 h
# In short: (§1)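 TZM-bl cells were seeded at 1 × 10^4 per well and incubated overnight at 37 °C in 5% CO2. Medium was then replaced with HIV-1 stock for 2 h at 37 °C, and compound concentrations giving >50% viability were added. After two days, luciferase activity was read as RLU. EC50 is the mean of two independent assays, each in duplicate. Nevirapine served as positive control.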
# [2] = Cytotoxicity in human TZM-bl cells assessed as cell viability after 48 hrs by MTT assay; type: cell-based
# In short: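 TZM-bl (JC53BL-13) cells were seeded at 1 × 10^4 per well and incubated overnight at 37 °C in 5% CO2. Medium was replaced with a twofold dilution series of compound for 48 h, and viability was read by MTT absorbance. CC50 (50% cytotoxic concentration) is the mean of three independent assays, each in quadruplicate.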
# [3] = Selectivity index, ratio of CC50 for human TZM-bl cells to EC50 for X4 tropic Human immunodeficiency virus 1 subtype B-3B; type: cell-based; conditions: read-out: Ratio CC50/EC50
# In short: (§2)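 Selectivity index is CC50/EC50. […] EC50 came from the 2-day luciferase (RLU) readout in HIV-1-infected TZM-bl cells (mean of two assays).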
# [4] = Selectivity index, ratio of CC50 for human TZM-bl cells to EC50 for R5 tropic Human immunodeficiency virus 1 subtype B-ADA5; type: toxicity, cell-based; conditions: read-out: Ratio CC50/EC50; in short: as §2
# [5] = test system: Human immunodeficiency virus 1; test: Antiviral activity against X4 tropic Human immunodeficiency virus 1 subtype D-UG070 infected in human TZM-bl cells assessed as inhibition of virus-induced cytopathic effect after 2 days by luciferase assay; type: functional, organism-based; conditions: Human immunodeficiency virus 1, subtype D-UG070, TZM-bl, 48 h; in short: as §1
# [6] = test system: Human immunodeficiency virus 1; test: Antiviral activity against R5 tropic Human immunodeficiency virus 1 subtype C-VB59 infected in human TZM-bl cells assessed as inhibition of virus-induced cytopathic effect after 2 days by luciferase assay; type: functional, organism-based; conditions: Human immunodeficiency virus 1, subtype C-VB59, TZM-bl, 48 h; in short: as §1
# [7] = Selectivity index, ratio of CC50 for human TZM-bl cells to EC50 for X4 tropic Human immunodeficiency virus 1 subtype D-UG070; type: toxicity, cell-based; conditions: read-out: Ratio CC50/EC50; in short: as §2
# [8] = Selectivity index, ratio of CC50 for human TZM-bl cells to EC50 for R5 tropic Human immunodeficiency virus 1 subtype C-VB59; type: toxicity, cell-based; conditions: read-out: Ratio CC50/EC50; in short: as §2
# [9] = target: Human immunodeficiency virus type 1 reverse transcriptase (Human immunodeficiency virus 1) (UniProt Q72547); test: Inhibition of biotin-dNTP labeled HIV-1 reverse transcriptase using ABST as substrate at 100 ug/ml after 1 hr by ELISA
# In short: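 ELISA-format RT assay. Template/primer, biotin- and DIG-labelled dNTPs and RT enzyme in lysis buffer were incubated 1 h at 37 °C. The product was captured on streptavidin, detected with anti-DIG-peroxidase and ABTS substrate, and absorbance read at 405 nm. Activity is reported as percent inhibition of RT.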
# [10] = test system: Human immunodeficiency virus 1; test: Antiviral activity against X4 tropic Human immunodeficiency virus 1 subtype B-3B infected in human TZM-bl cells assessed as inhibition of virus-induced cytopathic effect after 2 days by luciferase assay; type: functional, organism-based; conditions: 48 h; in short: as §1
Compound,EC50 [1],EC50 [5],EC50 [6],inhibition [9],EC50 [10],CC50 at 48 h [2],selectivity ratio [3],selectivity ratio [4],selectivity ratio [7],selectivity ratio [8]
Cc1cc(N2C(=O)CSC2c2c(F)cccc2Cl)no1 (stereo not drawn),1.06 µg/mL,0.75 µg/mL,0.68 µg/mL,95.5%,0.67 µg/mL,38.5 µg/mL,57.4,36.3,51.3,56.6
CC(C)(C)c1cc(N2C(=O)CSC2c2c(F)cccc2F)no1 (stereo not drawn),2.58 µg/mL,–,–,71.5%,2.97 µg/mL,45.9 µg/mL,15.5,18,–,–
Cc1cccc(N2C(=O)CSC2c2c(Br)cncc2Br)n1 (stereo not drawn),4.11 µg/mL,5.55 µg/mL,2.24 µg/mL,77.6%,2.22 µg/mL,26.7 µg/mL,12,6.5,4.8,11.9
Cc1nc(N2C(=O)CSC2c2c(Br)cncc2Br)ccc1Br (stereo not drawn),2.52 µg/mL,–,–,75.9%,6.09 µg/mL,26.9 µg/mL,4.4,10.7,–,–
CC(C)(C)c1cc(N2C(=O)CSC2c2c(F)cccc2Cl)no1 (stereo not drawn),3.07 µg/mL,1.6 µg/mL,2.5 µg/mL,51.1%,1.95 µg/mL,40.7 µg/mL,20.8,13.2,24.4,16.2
Cc1cc(C)nc(N2C(=O)CSC2c2c(Br)cncc2Br)c1 (stereo not drawn),1.21 µg/mL,2.1 µg/mL,1.59 µg/mL,62.8%,1.41 µg/mL,49.8 µg/mL,35.3,41.1,23.7,31.3
Cc1ccnc2c1NC(=O)c1cccnc1N2C1CC1 [NEVIRAPINE],0.05 µg/mL,0.05 µg/mL,0.05 µg/mL,–,0.05 µg/mL,76.1 µg/mL,1520,1520,1520,1520
Cc1cc(N2C(=O)CSC2c2c(F)cccc2F)no1 (stereo not drawn),1.34 µg/mL,1.9 µg/mL,1.45 µg/mL,98.1%,1.01 µg/mL,62.7 µg/mL,62,46.8,33,43.2

# Second part, led by results:
EC50 [1],EC50 [5],EC50 [6],inhibition [9],EC50 [10],Compound,CC50 at 48 h [2],selectivity ratio [3],selectivity ratio [4],selectivity ratio [7],selectivity ratio [8]
2.4 µg/mL,1.76 µg/mL,1.8 µg/mL,50.4%,1.49 µg/mL,CC(C)(C)c1cc(N2C(=O)CSC2c2c(Cl)cccc2Cl)no1 (stereo not drawn),48.5 µg/mL,32.6,20,27.5,26.9
1.64 µg/mL,3.1 µg/mL,1.95 µg/mL,84.1%,0.65 µg/mL,Cc1cccc(N2C(=O)CSC2c2c(Cl)cncc2Cl)n1 (stereo not drawn),45 µg/mL,69.8,27.4,14.5,23.1
4.8 µg/mL,–,–,57.4%,1.5 µg/mL,Cc1cc(N2C(=O)CSC2c2c(Cl)cncc2Cl)nc(C)c1Br (stereo not drawn),15.6 µg/mL,10.4,3.2,–,–
1.26 µg/mL,1.8 µg/mL,0.65 µg/mL,76.5%,0.93 µg/mL,CSc1nc(Cl)cc(N2C(=O)CSC2c2c(F)cccc2Cl)n1 (stereo not drawn),27 µg/mL,29,21.4,15,41.5
0.31 µg/mL,1.55 µg/mL,1.1 µg/mL,85.3%,0.8 µg/mL,Cc1cc(C)nc(N2C(=O)CSC2c2c(Cl)cncc2Cl)c1 (stereo not drawn),37.3 µg/mL,46.6,120,24.1,33.9
2.17 µg/mL,8.45 µg/mL,6.5 µg/mL,76.6%,6.18 µg/mL,Cc1nc(N2C(=O)CSC2c2c(Cl)cncc2Cl)ccc1Br (stereo not drawn),66.7 µg/mL,10.8,30.7,7.89,10.3
–,–,–,62%,–,Cc1cc(N2C(=O)CSC2c2c(Br)cncc2Br)nc(C)c1Br (stereo not drawn),–,–,–,–,–
0.12 µg/mL,0.1 µg/mL,0.07 µg/mL,91.2%,0.09 µg/mL,Cc1cc(N2C(=O)CSC2c2c(F)cccc2Cl)nc(C)c1Br (stereo not drawn),40.2 µg/mL,447,335,402,574
0.85 µg/mL,0.29 µg/mL,0.35 µg/mL,60.7%,1.04 µg/mL,Cc1cc(N2C(=O)CSC2c2c(Cl)cccc2Cl)nc(C)c1Br (stereo not drawn),2.5 µg/mL,2.4,2.9,8.6,7.1
0.65 µg/mL,0.5 µg/mL,0.35 µg/mL,75.4%,0.35 µg/mL,Cc1cc(N2C(=O)CSC2c2c(Cl)cccc2Cl)no1 (stereo not drawn),40.5 µg/mL,116,62.3,81,116

# — ChEMBL document CHEMBL1914449, “Lead optimization at C-2 and N-3 positions of thiazolidin-4-ones as HIV-1 non-nucleoside reverse transcriptase inhibitors” (Bioorg Med Chem, 2011)
